Test results: ChEMBL document CHEMBL3044755, “5-Methyl-1,2,3-thiadiazoles synthesized via ugi reaction and their fungicidal and antiviral activities” (J Agric Food Chem, 2010)

Columns and labels:
Format in all cases: functional
[1] = test system: Fusarium graminearum; test: Fungicidal activity against Fusarium graminearum at 50 ug/ml by growth inhibition method; conditions: read-out: GI
Summary of the method: (§1)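 Mycelial growth inhibition on potato dextrose agar. The panel covered Alternaria solani, Botrytis cinerea, Cercospora arachidicola, C. beticola, Colletotrichum lagenarium, Fusarium oxysporum, Gibberella zeae, Puccinia triticina, Phytophthora infestans, Physalospora piricola, Pellicularia sasakii and Rhizoctonia solani.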

[2] = test system: Cercospora beticola; test: Fungicidal activity against Cercospora beticola at 50 ug/ml by growth inhibition method; conditions: read-out: GI; summary of the method: as §1
[3] = test system: Fusarium oxysporum; test: Fungicidal activity against Fusarium oxysporum at 50 ug/ml by growth inhibition method; conditions: read-out: GI; summary of the method: as §1
[4] = test system: Botryosphaeria berengeriana; test: Fungicidal activity against Botryosphaeria berengeriana at 50 ug/ml by growth inhibition method; conditions: read-out: GI; summary of the method: as §1
[5] = test system: Mycosphaerella arachidis; test: Fungicidal activity against Mycosphaerella arachidis at 50 ug/ml by growth inhibition method; conditions: read-out: GI; summary of the method: as §1
[6] = test system: Botrytis cinerea; test: Fungicidal activity against Botryotinia fuckeliana at 50 ug/ml by growth inhibition method; conditions: read-out: GI; summary of the method: as §1
[7] = test system: Tobacco mosaic virus; test: In vitro antiviral activity against Tobacco mosaic virus (TMV) infected tobacco leaves at 100 ug/ml
[8] = test system: Phytophthora infestans; test: Fungicidal activity against Phytophthora infestans at 50 ug/ml by growth inhibition method; conditions: read-out: GI; summary of the method: as §1
[9] = test system: Colletotrichum lagenaria; test: Fungicidal activity against Colletotrichum lagenaria at 50 ug/ml by growth inhibition method; conditions: read-out: GI; summary of the method: as §1
[10] = test system: Tobacco mosaic virus; test: In vitro antiviral activity against Tobacco mosaic virus (TMV) infected tobacco leaves at 500 ug/ml
[11] = test system: Alternaria solani; test: Fungicidal activity against Alternaria solani at 50 ug/ml by growth inhibition method; conditions: read-out: GI; summary of the method: as §1
[12] = test system: Thanatephorus cucumeris; test: Fungicidal activity against Thanatephorus cucumeris at 50 ug/ml by growth inhibition method; conditions: read-out: GI; summary of the method: as §1
[13] = test system: Puccinia triticina; test: Fungicidal activity against Puccinia triticina at 50 ug/ml by growth inhibition method; conditions: read-out: GI; summary of the method: as §1
[14] = test system: Rhizoctonia solani; test: Fungicidal activity against Rhizoctonia solani at 50 ug/ml by growth inhibition method; conditions: read-out: GI; summary of the method: as §1

SMILES | inhibition of growth at 50 µg/mL [1] | inhibition of growth at 50 µg/mL [2] | inhibition of growth at 50 µg/mL [3] | inhibition of growth at 50 µg/mL [4] | inhibition of growth at 50 µg/mL [5] | inhibition of growth at 50 µg/mL [6] | inhibition at 100 µg/mL [7] | inhibition of growth at 50 µg/mL [8] | inhibition of growth at 50 µg/mL [9] | inhibition at 500 µg/mL [10] | inhibition of growth at 50 µg/mL [11] | inhibition of growth at 50 µg/mL [12] | inhibition of growth at 50 µg/mL [13] | inhibition of growth at 50 µg/mL [14]
Cc1ccc(N(C(=O)c2nnsc2C)C(C(=O)NC(C)C)c2ccccc2[N+](=O)[O-])cc1Cl (stereo unspecified) | 12% | 8% | 14% | 39% | 5% | 60% | 19% | 24% | 10% | 59% | 26% | 31% | – | –
Cc1ccc(N(C(=O)c2nnsc2C)C(C(=O)NC(C)C)c2cccc(F)c2)cc1F (stereo unspecified) | 5% | 25% | – | 0% | 27% | – | 50% | 19% | 57% | 30% | 44% | 0% | 0% | 43%
Cc1ccc(N(C(=O)c2nnsc2C)C(C(=O)NC(C)C)c2ccc(C(F)(F)F)cc2)cc1F (stereo unspecified) | 0% | 25% | – | 0% | 0% | – | 14% | 25% | 0% | 45% | 0% | 11% | 0% | 15%
Cc1ccc(N(C(=O)c2nnsc2C)C(C(=O)NC(C)C)c2cccc(C(F)(F)F)c2)cc1F (stereo unspecified) | 36% | 25% | – | 8% | 27% | – | 19% | 0% | 14% | 51% | 0% | 4% | 14% | 22%
Cc1ccc(C(C(=O)NC(C)C)N(C(=O)c2nnsc2C)c2ccc(C)c(F)c2)cc1 (stereo unspecified) | 0% | 25% | – | 0% | 45% | – | 7% | 13% | 29% | 31% | 31% | 11% | 14% | 37%
Cc1ccc(N(C(=O)c2nnsc2C)C(C(=O)NC(C)C)c2cccc(O)c2)cc1Cl (stereo unspecified) | 15% | 23% | 30% | 45% | 14% | 73% | 13% | 30% | 13% | 24% | 33% | 59% | – | –
Cc1ccc(N(C(=O)c2nnsc2C)C(C(=O)NC(C)C)c2ccccc2O)cc1Cl (stereo unspecified) | 18% | 0% | 18% | 39% | 9% | 75% | 18% | 24% | 7% | 23% | 38% | 47% | – | –
Cc1ccc(N(C(=O)c2nnsc2C)C(C(=O)NC(C)C)c2ccccc2)cc1F (stereo unspecified) | 27% | 0% | – | 0% | 9% | – | 5% | 38% | 14% | 15% | 13% | 0% | 0% | 2%
